Our source for the inhibition and IC50 values is ChEMBL document CHEMBL1131419, “Methoxy-substituted 3-formyl-2-phenylindoles inhibit tubulin polymerization” (J Med Chem, 1998).

The target of assay [1] is Tubulin (Bos taurus) (UniProt Q6B856+Q862L2+Q862F3). As to the kind of experiment: Tested for its capability of competing with colchicine for binding to tubulin. Format: protein assay. Details: concentration or dose not given beside the values. Particulars: concentration not given here. The procedure, abridged:
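Calf brain tubulin (cycled, diluted 1:10 in PEM pH 6.6–6.7) incubated with 1 μM [3H]colchicine and 10 μM inhibitor (DMSO) for 30 min at 37 °C; GTP added on ice, mixture filtered through DEAE-cellulose filters, washed with PEM, bound radioactivity counted by liquid scintillation; no-tubulin mixtures as background. Mean of two independent experiments.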

The target in assay [2] is Tubulin (Bos taurus, UniProt Q6B856+Q862L2+Q862F3). Type of assay: protein assay.

In the case of `COc1ccc(-c2c(C=O)c3ccc(OC)cc3n2C)cc1`, the inhibition in assay [1] was 30%.

Compound `COc1ccc(-c2[nH]c3cc(F)ccc3c2C=O)cc1` showed an IC50 in assay [2] of 1.8 µM.

For `COc1ccc(-c2sc3cc(OC)ccc3c2C=O)cc1`, in assay [2], the IC50 stood at 1.8 µM. Besides, the inhibition in assay [1] is 56%.

In turn, `COc1ccc(-c2[nH]c3ccc(OC)cc3c2C=O)cc1` yielded an IC50 in assay [2] of 4 µM.

In turn, `CCCC1Cc2cc(O)ccc2-c2c(C=O)c3ccc(O)cc3n21` (configuration not stated) showed an IC50 in assay [2] of 19 µM. This compound also came in with an inhibition in assay [1] of 40%.

`COc1ccc(-c2[nH]c3ccccc3c2C=O)cc1`: the IC50 in assay [2] was 3.3 µM.

As for `COc1ccc(-c2[nH]c3cc(OC)ccc3c2C=O)cc1`, the IC50 in assay [2] was 1.5 µM. In assay [1], this compound showed an inhibition of 23%.

Consider `CCCC1Cc2cc(OC)ccc2-c2c(C=O)c3ccc(OC)cc3n21` (configuration not stated), for which the inhibition in assay [1] was below 10%.

`CCCCC1Cc2cc(O)ccc2-c2c(C=O)c3ccc(O)cc3n21` (configuration not stated): the IC50 in assay [2] came out at 8.9 µM.

The term inhibition denotes the drop in the measured response relative to a control, in per cent. As a reminder, the IC50 is the concentration at which inhibition is half-maximal.
